Data reported in ChEMBL document CHEMBL1140161, “Structure-activity relationships in 1,4-benzodioxan-related compounds. 9. From 1,4-benzodioxane to 1,4-dioxane ring as a promising template of novel alpha1D-adrenoreceptor antagonists, 5-HT1A full agonists, and cytotoxic agents” (J Med Chem, 2008).

Experiments:
[1] = tested on: PC-3; assay: Cytotoxicity against human PC3 cells after 48 hrs by SRB assay; assay type: functional; conditions: PC-3, 48 h; for CC50: read-out: LC50 (the source's name)
Outline: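 PC-3 human prostate cancer cells. Growth measured by sulforhodamine B staining following the NCI protocol. […] Values are means of quadruplicate determinations ± standard error (n = 5).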

[2] = molecular target: T1, Alpha-1B adrenergic receptor (Homo sapiens, UniProt P35368); assay: Displacement of [3H]prazosin from human cloned Alpha-1B adrenoceptor expressed in CHO cells; assay type: cell-based
T1 sequence (P35368 whole entry): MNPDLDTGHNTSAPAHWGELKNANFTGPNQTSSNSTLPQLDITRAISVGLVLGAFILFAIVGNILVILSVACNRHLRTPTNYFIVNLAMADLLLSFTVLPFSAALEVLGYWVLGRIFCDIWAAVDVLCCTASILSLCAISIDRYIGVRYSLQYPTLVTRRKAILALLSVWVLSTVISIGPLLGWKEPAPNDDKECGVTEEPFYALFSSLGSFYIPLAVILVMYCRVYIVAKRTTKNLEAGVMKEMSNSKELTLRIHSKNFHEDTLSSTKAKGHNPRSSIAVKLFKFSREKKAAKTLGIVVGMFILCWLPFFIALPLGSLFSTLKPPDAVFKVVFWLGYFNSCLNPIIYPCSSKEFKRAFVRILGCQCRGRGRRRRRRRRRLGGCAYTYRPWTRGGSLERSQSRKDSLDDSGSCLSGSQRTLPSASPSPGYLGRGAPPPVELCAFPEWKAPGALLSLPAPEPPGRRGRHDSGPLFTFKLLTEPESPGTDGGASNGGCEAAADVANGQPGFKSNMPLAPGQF
Outline: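 [3H]prazosin binding to cloned human α1-adrenoceptor subtypes expressed in CHO cell membranes. Affinity reported as pKi for each subtype.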

[3] = molecular target: T2, 5-hydroxytryptamine receptor 1A (Homo sapiens) (UniProt P08908); assay: Agonist activity at human cloned 5HT1A receptor expressed in HeLa cell membrane assessed as stimulation of [35S]GTPgammaS binding relative to 5-hydroxytryptamine; assay type: functional, cell membranes
T2 sequence (whole entry): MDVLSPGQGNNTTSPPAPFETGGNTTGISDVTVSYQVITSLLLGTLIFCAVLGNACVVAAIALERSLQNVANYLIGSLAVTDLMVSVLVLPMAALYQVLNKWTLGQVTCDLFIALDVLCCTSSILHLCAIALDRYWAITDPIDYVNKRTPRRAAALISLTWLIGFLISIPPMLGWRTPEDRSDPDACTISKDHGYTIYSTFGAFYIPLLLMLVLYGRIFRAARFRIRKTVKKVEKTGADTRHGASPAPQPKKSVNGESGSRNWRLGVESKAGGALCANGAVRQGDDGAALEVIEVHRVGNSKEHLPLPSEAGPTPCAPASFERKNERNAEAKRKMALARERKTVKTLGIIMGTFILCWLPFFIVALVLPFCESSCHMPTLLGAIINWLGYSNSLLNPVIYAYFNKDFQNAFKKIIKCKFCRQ
Outline: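 Activation measured as [35S]GTPγS binding in membranes from HeLa cells expressing cloned human 5-HT1A receptor. pD2 is the negative log of agonist concentration giving 50% of maximal stimulation, from two to three experiments agreeing within 20%. Efficacy is given relative to 5-HT.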

[4] = molecular target: T2, 5-hydroxytryptamine receptor 1A (Homo sapiens); assay: Agonist activity at human cloned 5HT1A receptor expressed in human HeLa cell membrane assessed as stimulation of [35S]GTPgammaS binding; assay type: functional, cell membranes
Outline: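 Membranes from HeLa cells expressing cloned human 5-HT1A receptor; agonist-stimulated [35S]GTPγS binding measured. pD2 is the negative log of the agonist concentration giving 50% of maximal [35S]GTPγS binding stimulation; values from two to three experiments.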

[5] = molecular target: T3, Alpha-1A adrenergic receptor (Rattus norvegicus) (UniProt P43140); assay: Antagonist activity at alpha1A adrenoceptor in Wistar rat prostatic vas deferens assessed as inhibition of (-)-noradrenaline-induced contraction after 30 mins; assay type: functional, tissue-based
T3 sequence (whole entry): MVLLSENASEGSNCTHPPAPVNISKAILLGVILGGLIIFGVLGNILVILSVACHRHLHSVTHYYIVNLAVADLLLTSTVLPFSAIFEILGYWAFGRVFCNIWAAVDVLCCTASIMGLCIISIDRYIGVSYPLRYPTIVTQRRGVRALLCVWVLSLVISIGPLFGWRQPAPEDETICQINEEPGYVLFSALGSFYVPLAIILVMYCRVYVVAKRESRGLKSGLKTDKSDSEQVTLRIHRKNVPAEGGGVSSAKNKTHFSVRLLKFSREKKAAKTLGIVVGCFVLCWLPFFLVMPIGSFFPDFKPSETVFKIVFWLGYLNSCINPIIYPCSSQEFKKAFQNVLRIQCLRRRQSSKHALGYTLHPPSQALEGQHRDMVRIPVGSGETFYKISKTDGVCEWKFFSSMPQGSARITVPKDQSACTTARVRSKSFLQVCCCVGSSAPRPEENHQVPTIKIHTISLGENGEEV

[6] = molecular target: T4, Alpha-1B adrenergic receptor (Rattus norvegicus) (UniProt P15823); assay: Antagonist activity at alpha1B adrenoceptor in Wistar rat spleen assessed as inhibition of (-)-phenylephrine-induced contraction after 30 mins; assay type: functional, tissue-based
T4 sequence (whole entry): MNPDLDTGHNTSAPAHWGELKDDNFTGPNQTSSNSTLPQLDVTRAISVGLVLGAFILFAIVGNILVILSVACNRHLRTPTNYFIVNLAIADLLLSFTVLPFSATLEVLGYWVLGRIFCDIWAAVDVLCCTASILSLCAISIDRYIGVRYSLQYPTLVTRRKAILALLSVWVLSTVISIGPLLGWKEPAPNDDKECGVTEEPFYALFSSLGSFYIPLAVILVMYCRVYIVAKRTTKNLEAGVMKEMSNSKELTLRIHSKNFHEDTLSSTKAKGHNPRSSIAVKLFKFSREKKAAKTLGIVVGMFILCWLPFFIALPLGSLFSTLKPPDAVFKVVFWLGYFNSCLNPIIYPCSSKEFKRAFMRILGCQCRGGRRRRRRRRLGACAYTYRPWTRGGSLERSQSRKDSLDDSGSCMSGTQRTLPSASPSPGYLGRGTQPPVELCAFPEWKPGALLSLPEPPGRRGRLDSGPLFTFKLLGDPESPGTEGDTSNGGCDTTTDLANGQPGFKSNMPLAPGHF

[7] = molecular target: T5, Alpha-1D adrenergic receptor (Rattus norvegicus) (UniProt P23944); assay: Antagonist activity at Alpha-1D adrenoceptor in Wistar rat thoracic aorta assessed as inhibition of (-)-noradrenaline-induced contraction after 30 mins; assay type: functional, tissue-based
T5 sequence (whole entry): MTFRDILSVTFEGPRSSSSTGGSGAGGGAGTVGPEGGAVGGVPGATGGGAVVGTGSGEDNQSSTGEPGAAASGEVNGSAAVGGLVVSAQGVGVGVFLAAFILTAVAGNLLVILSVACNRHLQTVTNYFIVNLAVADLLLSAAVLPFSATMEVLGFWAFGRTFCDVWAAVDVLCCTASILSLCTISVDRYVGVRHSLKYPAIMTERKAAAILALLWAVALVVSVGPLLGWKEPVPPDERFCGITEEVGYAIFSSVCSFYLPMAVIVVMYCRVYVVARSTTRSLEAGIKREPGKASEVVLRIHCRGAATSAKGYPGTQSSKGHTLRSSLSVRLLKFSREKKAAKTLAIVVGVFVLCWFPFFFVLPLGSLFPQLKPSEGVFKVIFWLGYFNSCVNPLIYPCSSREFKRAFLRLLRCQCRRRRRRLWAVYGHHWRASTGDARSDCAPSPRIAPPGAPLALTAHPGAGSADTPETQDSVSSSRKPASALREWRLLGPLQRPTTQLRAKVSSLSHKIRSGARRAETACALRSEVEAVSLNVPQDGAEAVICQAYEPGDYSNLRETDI

| SMILES | GI50 [1] | TGI [1] | CC50 [1] | %max [3] | pD2 [4] | pKb [6] | other results |
| --- | --- | --- | --- | --- | --- | --- | --- |
| COc1cc2nc(N3CCN(C(=O)C4COc5ccccc5O4)CC3)nc(N)c2cc1OC (configuration not stated) [DOXAZOSIN] | 26.9 µM | 49 µM | 75.8 µM | – | – | – | – |
| CCCN(CCC)C1CCc2cccc(O)c2C1 (configuration not stated) [8-OH-DPAT] | – | – | – | 100 | – | – | Ki [2]: > 1 µM |
| NCCc1c[nH]c2ccc(C(N)=O)cc12 | – | – | – | 96 | 8.45 | – | – |
| COc1cccc(OC)c1OCCNCC1COc2ccccc2O1 (configuration not stated) | 64.6 µM | 199 µM | > 200 µM | – | – | 8.16 | pKb [5]: 9.51; pKb [7]: 8.8 |
| COc1ccccc1N1CCN(CCN2C(=O)CC3(CCCC3)CC2=O)CC1 | – | – | – | 26 | 9.27 | 7.48 | – |
| NCCc1c[nH]c2ccc(O)cc12 | – | – | – | – | 7.3 | – | – |
